Test results as given in ChEMBL document CHEMBL1144398, “Structure-based design, parallel synthesis, structure-activity relationship, and molecular modeling studies of thiocarbamates, new potent non-nucleoside HIV-1 reverse transcriptase inhibitor isosteres of phenethylthiazolylthiourea derivatives” (J Med Chem, 2005).

Columns and labels:
MT4 [1] = assay: Ratio of CC50 to that of EC50 determined in MT-4 cells; type: functional
Summary of the method: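 Selectivity index, calculated as CC50/EC50. CC50 came from MTT viability of mock-infected MT-4 cells and EC50 from MTT-read protection of HIV-1-infected MT-4 cells from cytopathogenicity, with both run in parallel. Values are means of three experiments.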

MT4 [2] = assay: Cytotoxic concentration required to reduce the viability of mock infected MT-4 cells determined by MTT method; type: functional; details: Homo sapiens
Summary of the method: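 Viability of mock-infected MT-4 cells, assayed in parallel with the antiviral test, read by MTT. CC50 is the concentration that lowers viability by 50%. Values are means of three separate experiments, with variation among triplicates under 10%. The highest concentration tested was 100 µM.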

MT4 [3] = assay: Effective concentration require to protect MT-4 cells from human immunodeficiency virus type 1 induced cytopathogenicity was determined by MTT method; type: functional, cell-based
Summary of the method: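 MT-4 cells infected with HIV-1, with test compounds added. Protection from virus-induced cytopathogenicity was read by MTT. EC50 is the concentration giving 50% protection. Values are means of three separate experiments, with variation among triplicates under 10%. Trovirdine served as the reference.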

## O=C1c2ccccc2C(=O)N1CCOC(=S)Nc1cccc(C(F)(F)F)c1
MT4 [1]
  SI: >7.7
MT4 [2]
  CC50: > 100 µM
MT4 [3]
  EC50: 13 µM

## CCOC(=O)c1ccc(NC(=S)OCCN2C(=O)c3ccccc3C2=O)cc1
MT4 [1]
  SI: >4.3
MT4 [2]
  CC50: > 100 µM
MT4 [3]
  EC50: 23 µM

## O=C(O)c1ccccc1C(=O)NCCO/C(S)=N\c1ccccc1
MT4 [1]
  SI: >33.3
MT4 [2]
  CC50: > 100 µM
MT4 [3]
  EC50: 3 µM

## CCN(CC)c1ccc(NC(=S)OCCN2C(=O)c3ccccc3C2=O)cc1
MT4 [1]
  SI: >71
MT4 [2]
  CC50: > 100 µM
MT4 [3]
  EC50: 1.4 µM

## CN(C)c1ccc(NC(=S)OCCN2C(=O)c3ccccc3C2=O)cc1
MT4 [1]
  SI: >167
MT4 [2]
  CC50: > 100 µM
MT4 [3]
  EC50: 0.6 µM

## O=C1C2C3C=CC(C3)C2C(=O)N1CCOC(=S)Nc1ccc([N+](=O)[O-])cc1 (centres undefined)
MT4 [2]
  CC50: > 100 µM
MT4 [3]
  EC50: > 100 µM

## O=C1c2ccccc2C(=O)N1CCO/C(S)=N\c1ccccc1[N+](=O)[O-]
MT4 [2]
  CC50: > 100 µM
MT4 [3]
  EC50: > 100 µM

## O=C1C2C3C=CC(C3)C2C(=O)N1CCOC(=S)Nc1ccc(Cl)cc1 (centres undefined)
MT4 [1]
  SI: >1.5
MT4 [2]
  CC50: > 100 µM
MT4 [3]
  EC50: 68 µM

## O=C1c2ccccc2C(=O)N1CCOC(=S)Nc1ccccc1Br
MT4 [1]
  SI: >7.1
MT4 [2]
  CC50: > 100 µM
MT4 [3]
  EC50: 14 µM

## COc1ccccc1/N=C(/S)OCCN1C(=O)c2ccccc2C1=O
MT4 [1]
  SI: >17.9
MT4 [2]
  CC50: > 100 µM
MT4 [3]
  EC50: 5.6 µM

## O=C1c2ccccc2C(=O)N1CCO/C(S)=N\c1ccccc1C(F)(F)F
MT4 [1]
  SI: >1.5
MT4 [2]
  CC50: > 100 µM
MT4 [3]
  EC50: 65 µM

## O=C1c2ccccc2C(=O)N1CCO/C(S)=N\c1ccccc1F
MT4 [1]
  SI: >33
MT4 [2]
  CC50: > 100 µM
MT4 [3]
  EC50: 3 µM

## O=C1c2ccccc2C(=O)N1CCOC(=S)Nc1cccc2ccccc12
MT4 [1]
  SI: >15.4
MT4 [2]
  CC50: > 100 µM
MT4 [3]
  EC50: 6.5 µM

## O=C1c2ccccc2C(=O)N1CCOC(=S)Nc1ccc(C(F)(F)F)cc1
MT4 [1]
  SI: >2500
MT4 [2]
  CC50: > 100 µM
MT4 [3]
  EC50: 0.04 µM

## CC(C)c1ccc(NC(=S)OCCNC(=O)c2ccccc2C(=O)O)cc1
MT4 [1]
  SI: >27
MT4 [2]
  CC50: > 100 µM
MT4 [3]
  EC50: 3.7 µM

## O=C1c2ccccc2C(=O)N1COC(=S)Nc1ccc([N+](=O)[O-])cc1
MT4 [2]
  CC50: 23 µM
MT4 [3]
  EC50: > 23 µM

## Cc1ccc(/N=C(/S)OC(C)CNC(=O)c2ccccc2C(=O)O)cc1 (centres undefined)
MT4 [1]
  SI: >2.4
MT4 [2]
  CC50: > 100 µM
MT4 [3]
  EC50: 41 µM

## COC(=O)c1cccc(NC(=S)OCCNC(=O)c2ccccc2C(=O)O)c1
MT4 [2]
  CC50: > 100 µM
MT4 [3]
  EC50: > 100 µM

## CC(CO/C(S)=N/c1ccc([N+](=O)[O-])cc1)N1C(=O)c2ccccc2C1=O (centres undefined)
MT4 [1]
  SI: >167
MT4 [2]
  CC50: > 100 µM
MT4 [3]
  EC50: 0.6 µM

## COc1cccc(NC(=S)OCCNC(=O)c2ccccc2C(=O)O)c1
MT4 [1]
  SI: >38.5
MT4 [2]
  CC50: > 100 µM
MT4 [3]
  EC50: 2.6 µM

## CCc1ccc(NC(=S)OCCN2C(=O)c3ccccc3C2=O)cc1
MT4 [1]
  SI: >1250
MT4 [2]
  CC50: > 100 µM
MT4 [3]
  EC50: 0.08 µM

## CC(=O)c1cccc(NC(=S)OCCN2C(=O)c3ccccc3C2=O)c1
MT4 [1]
  SI: >23
MT4 [2]
  CC50: > 100 µM
MT4 [3]
  EC50: 4.3 µM

## CSc1cccc(NC(=S)OCCNC(=O)c2ccccc2C(=O)O)c1
MT4 [1]
  SI: >9.1
MT4 [2]
  CC50: > 100 µM
MT4 [3]
  EC50: 11 µM

## CCc1ccc(NC(=S)OCCNC(=O)c2ccccc2C(=O)O)cc1
MT4 [1]
  SI: >333
MT4 [2]
  CC50: > 100 µM
MT4 [3]
  EC50: 0.3 µM

## CC(CO/C(S)=N\c1ccc(Cl)cc1)NC(=O)c1ccccc1C(=O)O (centres undefined)
MT4 [1]
  SI: >20
MT4 [2]
  CC50: > 100 µM
MT4 [3]
  EC50: 5 µM

## O=C(O)c1ccccc1C(=O)NCCO/C(S)=N\c1ccc([N+](=O)[O-])cc1
MT4 [1]
  SI: >333
MT4 [2]
  CC50: > 100 µM
MT4 [3]
  EC50: 0.3 µM

## O=C1c2ccccc2C(=O)N1CCOC(=S)NC1CCCCC1
MT4 [1]
  SI: >333
MT4 [2]
  CC50: > 100 µM
MT4 [3]
  EC50: 0.3 µM

## O=C(O)c1ccccc1C(=O)NCCO/C(S)=N\c1ccc(Cl)cc1
MT4 [1]
  SI: >1000
MT4 [2]
  CC50: > 100 µM
MT4 [3]
  EC50: 0.1 µM

## CSc1cccc(NC(=S)OCCN2C(=O)c3ccccc3C2=O)c1
MT4 [1]
  SI: >14.3
MT4 [2]
  CC50: > 100 µM
MT4 [3]
  EC50: 7 µM

## COC(=O)c1cccc(NC(=S)OCCN2C(=O)c3ccccc3C2=O)c1
MT4 [1]
  SI: >4.8
MT4 [2]
  CC50: > 100 µM
MT4 [3]
  EC50: 21 µM

## Cc1ccc(NC(=S)OCCNC(=O)c2ccccc2C(=O)O)cc1
MT4 [1]
  SI: >250
MT4 [2]
  CC50: > 100 µM
MT4 [3]
  EC50: 0.4 µM

## CC(CN1C(=O)c2ccccc2C1=O)O/C(S)=N/c1ccc(C#N)cc1 (centres undefined)
MT4 [1]
  SI: >2.7
MT4 [2]
  CC50: > 100 µM
MT4 [3]
  EC50: 36 µM

## CC(COC(=S)Nc1ccc(Cl)cc1)N1C(=O)c2ccccc2C1=O (centres undefined)
MT4 [1]
  SI: 880
MT4 [2]
  CC50: 44 µM
MT4 [3]
  EC50: 0.05 µM

## O=C1c2ccccc2C(=O)N1CCCOC(=S)Nc1ccccc1
MT4 [2]
  CC50: > 100 µM
MT4 [3]
  EC50: > 100 µM

## O=C(Nc1ccc([N+](=O)[O-])cc1)OCCN1C(=O)c2ccccc2C1=O
MT4 [1]
  SI: >200
MT4 [2]
  CC50: > 100 µM
MT4 [3]
  EC50: 0.5 µM

## CC(CN1C(=O)c2ccccc2C1=O)O/C(S)=N/c1ccc([N+](=O)[O-])cc1 (centres undefined)
MT4 [1]
  SI: >11.6
MT4 [2]
  CC50: > 100 µM
MT4 [3]
  EC50: 8.6 µM

## COC(=O)c1ccccc1/N=C(/S)OCCNC(=O)c1ccccc1C(=O)O
MT4 [2]
  CC50: > 100 µM
MT4 [3]
  EC50: > 100 µM

## N#Cc1ccc(/N=C(/S)OCCNC(=O)c2ccccc2C(=O)O)cc1
MT4 [1]
  SI: >1000
MT4 [2]
  CC50: > 100 µM
MT4 [3]
  EC50: 0.1 µM

## O=C1c2ccccc2C(=O)N1CCOC(=S)Nc1ccccc1Cl
MT4 [1]
  SI: >5.9
MT4 [2]
  CC50: > 100 µM
MT4 [3]
  EC50: 17 µM

## O=C1CCC(=O)N1CCOC(=S)Nc1ccc(Cl)cc1
MT4 [1]
  SI: >42
MT4 [2]
  CC50: > 100 µM
MT4 [3]
  EC50: 2.4 µM

## Cc1ccc2c(c1)C(=O)N(CCOC(=S)Nc1ccc(Cl)cc1)C2=O
MT4 [1]
  SI: >4000
MT4 [2]
  CC50: > 100 µM
MT4 [3]
  EC50: 0.025 µM

## CC(C)c1ccccc1/N=C(/S)OCCN1C(=O)c2ccccc2C1=O
MT4 [1]
  SI: >2.3
MT4 [2]
  CC50: > 100 µM
MT4 [3]
  EC50: 43 µM

## Cc1ccc(OC(=S)OCCN2C(=O)c3ccccc3C2=O)cc1
MT4 [2]
  CC50: > 100 µM
MT4 [3]
  EC50: > 100 µM

## O=C1c2ccccc2C(=O)N1CCOC(=S)Nc1cccc([N+](=O)[O-])c1
MT4 [1]
  SI: >167
MT4 [2]
  CC50: > 100 µM
MT4 [3]
  EC50: 0.6 µM

## O=C(O)c1ccccc1C(=O)NCCO/C(S)=N\c1ccc(F)cc1
MT4 [1]
  SI: >400
MT4 [2]
  CC50: > 100 µM
MT4 [3]
  EC50: 0.25 µM

## CC(CN1C(=O)c2ccccc2C1=O)O/C(S)=N/c1ccc(Br)cc1 (centres undefined)
MT4 [1]
  SI: >43.5
MT4 [2]
  CC50: > 100 µM
MT4 [3]
  EC50: 2.3 µM

## O=C(O)c1ccccc1C(=O)NCCO/C(S)=N\c1ccccc1F
MT4 [1]
  SI: >200
MT4 [2]
  CC50: > 100 µM
MT4 [3]
  EC50: 0.5 µM

## CCOc1ccc(NC(=S)OCCN2C(=O)c3ccccc3C2=O)cc1
MT4 [1]
  SI: >14.3
MT4 [2]
  CC50: > 100 µM
MT4 [3]
  EC50: 7 µM

## Cc1cccc(NC(=S)OCCN2C(=O)c3ccccc3C2=O)c1
MT4 [1]
  SI: >66.7
MT4 [2]
  CC50: > 100 µM
MT4 [3]
  EC50: 1.5 µM

## CC(CO/C(S)=N\c1ccc([N+](=O)[O-])cc1)NC(=O)c1ccccc1C(=O)O (centres undefined)
MT4 [1]
  SI: >7.7
MT4 [2]
  CC50: > 100 µM
MT4 [3]
  EC50: 13 µM

## O=C1c2ccccc2C(=O)N1CCOC(=S)Oc1ccc(Cl)cc1
MT4 [2]
  CC50: > 100 µM
MT4 [3]
  EC50: > 100 µM

## O=C(O)c1ccccc1C(=O)NCCO/C(S)=N\c1ccccc1[N+](=O)[O-]
MT4 [2]
  CC50: > 100 µM
MT4 [3]
  EC50: > 100 µM

## COC(=O)c1ccccc1/N=C(/S)OCCN1C(=O)c2ccccc2C1=O
MT4 [2]
  CC50: 45 µM
MT4 [3]
  EC50: > 45 µM
